Screening data: PubChem, PCMD
Yeast tox: Compounds toxic to wild-type S. cerevisiae growth; AID 685; A595 turbidity, 16 h; 30,000 compounds, 0.3% hits; growth inhibition, % at 25 µM (by protocol);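 active = mutant and wild-type yeast strains alike exhibit over 30% growth inhibition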;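 also: 0% = untreated cell controls and 100% = YPD media blanks without cells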
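Schedule: 16 h growth with compound, 30 °C. System: yeast, wild-type or eIF2Bepsilon-R284H mutant. Doses: one dose, 25 µM compound[…]. Buffer or medium: YPD. Signal: turbidity measured as absorbance at 595 nm. Read-out basis: growth inhibition (%) versus cell controls and blanks.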
Yeast eIF2B: eIF2B (yeast) activity modulation; S. cerevisiae eIF2B-epsilon R284H, GCN4-lacZ luminescence; inhibition, % at 25 µM (by protocol); 27,000 compounds, 0.91% hits;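 active = mutant luminescence inhibited past about 50% while wild type luminescence and mutant growth stay under set limits, limit read from the data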
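Material – yeast eIF2B-epsilon R284H mutant carrying GCN4–beta-galactosidase fusion · Medium – YPD yeast growth medium · Compound – one concentration, 25 µM, 0.25% DMSO · Times – 16 h at 30 °C exposure · Signal – Beta-Glo luminescence plus absorbance at 595 nm · Read-out – % inhibition of reporter signal and growth versus controls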
* = called active by the depositor; · = not tested or not shown; ! = a repeat was not active. Compounds with a hit are over-represented: about 1% of the library has one in this group of screens.

SMILES | Yeast tox | Yeast eIF2B
Cc1ccc(N2CC(C(=O)Nc3nccs3)CC2=O)cc1Cl (configuration not stated) | -2 | ·
COc1ccccc1NC(=O)Oc1ccc(C(C)=O)cc1 | -4 | 14
Cc1cc(C)n(C(=O)c2ccc(NC(=O)CC(C)C)cc2)n1 | 0 | 50*
Cn1c(=O)[nH]c(=O)c2c1nc(SCC(O)CO)n2Cc1ccccc1Cl (configuration not stated) | 5 | 61*
Nc1ccc2nc(-c3ccccc3)sc2c1 | 20 | 72*
COc1ccc(CCNC(=O)c2ccc(N3CCCC3=O)cc2)cc1OC | -10 | 56*
CCCOCC1CC2(CC(C)(c3csc(N)n3)OC2=O)C(=O)O1 (configuration not stated) | · | 61*
CCOC(=O)N1CCN(C(=O)c2ccc(NC(=O)CC)cc2)CC1 | 7 | 14
COC(=O)C1=C(CSc2nccn2C)NC(=O)NC1c1cc(C)ccc1C (configuration not stated) | 22 | ·
CS(=O)(=O)Nc1ccccc1C(=O)N1CCN(c2ccccc2)CC1 | 14 | 14
O=c1cc(NCc2ccco2)[nH]c(=O)n1-c1ccc(Br)cc1 | -8 | -26
N#Cc1cc2c(nc1SCC(=O)Nc1sc3c(c1C#N)CCC3)CCCCCC2 | 18 | ·
O=c1oc(/C=C/c2ccco2)nc2sc3c(c12)CCC3 | 20 | ·
COc1ccc(Oc2c(-c3ccc(O)cc3O)n[nH]c2C)cc1 | 6 | -1
Oc1c(CN2CCOCC2)cc(-c2ccccc2)cc1CN1CCOCC1 | 39 | 6
CC(C)(C)C(=O)Cn1c(=N)n(Cc2ccccc2Cl)c2ccccc21 | 3 | ·
Cc1ccc(C(=O)C(NC(=O)c2ccco2)Nc2sc3c(c2C(N)=O)CCCC3)cc1 (configuration not stated) | -4 | 23
O=C(NCC(=O)N(Cc1ccco1)C(C(=O)NC1CCCC1)c1ccncc1)c1cccs1 (configuration not stated) | · | -15
CCNc1nc2nonc2nc1NCC | -7 | ·
COc1ccccc1NC(=O)c1ccccc1SC | 5 | 14
COc1ccc(S(=O)(=O)Nc2ccc(C)cc2)cc1OC | -9 | 27
CCOC(=O)C(C)c1nc2ccccc2[nH]c1=O (configuration not stated) | 8 | 33
Cc1ccc2c(c1)N(CC(=O)N1CCCCCC1)C(=O)CO2 | 3 | -23
COc1cc(S(=O)(=O)N(Cc2cccnc2)Cc2ccco2)ccc1-n1cnnn1 | 5 | 53*
CC(C)CCCC(C)NS(=O)(=O)Cc1ccccc1 (configuration not stated) | 5 | 27
SMILES | Yeast tox | Yeast eIF2B
O=C(c1cccs1)N1CCC(c2ccccc2)C1 (configuration not stated) | 18 | 71*
CCCCCn1c(SCC(=O)OCC)nc2cc(C(=O)NCc3ccco3)ccc2c1=O | -7 | 56*
Cc1ccccc1-c1cc(-c2ccccc2O)n[nH]1 | 18 | 20
Cc1nc(SCC(=O)NCCc2ccc(Cl)cc2)nc(C)c1C | 3 | ·
O=C(c1ccccc1)N1CCc2ccccc21 | 27 | 12
O=C(CSc1nc2ccccc2[nH]1)NCCN1CCCCC1 | 7 | 35
COc1cc(C(=S)N2CCCC2)cc(OC)c1O | -10 | 57*
CN(CC(=O)Nc1ccc(Cl)cc1)CC(=O)Nc1cc(Cl)ccc1C#N | 10 | -26
Cc1ccccc1N1C(=O)c2ccccc2NC1c1ccncc1 (configuration not stated) | 0 | ·
COc1ccc(C2(O)CCN(Cc3nnnn3Cc3ccc(C)cc3)CC2)cc1 | 11 | -6
CCCCCOc1ccc(CSc2ncn[nH]2)cc1 | 14 | 33
CC(C)C(NC(=O)c1ccccc1)C(=O)NC1=NCCS1 (configuration not stated) | 14 | 52*
CCCOc1ccc(N2C(=O)CC(SC(=NC)Nc3ccc(F)cc3)C2=O)cc1 (configuration not stated) | -16 | 10
Cc1cccc(-c2nnc(NC(=O)c3ccc(Cl)cc3)o2)c1 | 57* | 17
COc1cccc(C(=O)Nc2cccc(C(=O)N3CCOCC3)c2)c1 | 9 | 59*
CCc1ccccc1N1CC(C(=O)O)CC1=O (configuration not stated) | -8 | 49
CCC1C(=O)Nc2nc(-c3ccccc3)c(-c3ccccc3)n2N=C1C (configuration not stated) | 11 | 3
Cc1cc(C)c(NC(=O)CSc2nnc(Cc3cccn3C)n2-c2ccc(F)cc2)c(C)c1 | 3 | 60*
CC(=O)Oc1ccc2c(C)cc(=O)oc2c1 | 8 | 20
COc1ccc(N/C=C(\C#N)c2nc3ccccc3n2C)c(OC)c1 | -3 | 58*
CCN(c1ccccc1)S(=O)(=O)c1ccc(N)c(OC)c1 | 11 | 20
CCOC(=O)C1=C(c2ccccc2)N=C2SCC(=O)N2C1c1ccc(OC)c(OC)c1 (configuration not stated) | 6 | 13
CCOC(=O)C(C)CC(C)C(=O)N1CCOCCOCCN(C(=O)C(C)CC(C)C(=O)OCC)CCOCC1 (configuration not stated) | 21 | 9
O=C(CCSc1nnc(-c2ccco2)o1)Nc1ccc(Cl)cc1 | -32 | 57*
Cc1ccc2c(CN3CCN(Cc4ccc5c(c4)OCO5)CC3)cc(=O)oc2c1C | 4 | 15
